Source: ChEMBL document CHEMBL3797163, “Tryptic Stability of Synthetic Bactenecin Derivatives Is Determined by the Side Chain Length of Cationic Residues and the Peptide Conformation” (J Med Chem, 2016)
In brackets after ≈: the same amount, converted by molar mass. Square brackets hold non-standard residues; d marks the D form. Peptide text beside a SMILES is read from it. hArg = N=C(N)NCCCC[C@H](N)C(=O)O; Orn = NCCC[C@H](N)C(=O)O; Dab = NCC[C@H](N)C(=O)O

Assays:
[1] = Stability of compound assessed as bovine trypsin mediated degradation at 2 to 5 mM after 2 hrs by HPLC/MS analysis; format: ADME, Bos taurus; details: cattle, isolated protein, 5000 µM
Summary of the method: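 Bovine pancreatic trypsin (salt-free) was freshly dissolved at 1 mg per 50 mL in 0.1 M NH4HCO3, pH 8.2, and added to peptide, which was diluted from 2˗5 mM stocks to a final 60 µM. Reactions were shaken at 37 °C and sampled at 2 h and 24 h. Aliquots were quenched with acetic acid/TFA and analysed by RP-HPLC (C18, 220 nm) and direct-injection ESI-MS. No-enzyme samples served as controls.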

Bacillus subtilis = assay: Antimicrobial activity against Bacillus subtilis C626 incubated overnight by microdilution method; format: functional
Summary of the method: (§1)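 Broth microdilution in Mueller-Hinton broth. Peptides were serially diluted 2-fold in water at twice the final concentration, then mixed 1:1 with bacteria in 2× MHB to a final 2˗7 × 10^5 CFU/mL. Plates were incubated overnight at 37 °C. MIC was taken as the lowest concentration showing no growth.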

Acinetobacter baumannii = assay: Antimicrobial activity against Acinetobacter baumannii ATCC 17978 incubated overnight by microdilution method; format: functional; summary of the method: as §1
Staphylococcus aureus = assay: Antimicrobial activity against Staphylococcus aureus C622 incubated overnight by microdilution method; format: functional; summary of the method: as §1
Escherichia coli = assay: Antimicrobial activity against Escherichia coli O157:H7 incubated overnight by microdilution method; format: functional
Summary of the method: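 Broth microdilution in Mueller-Hinton broth. Peptides were serially diluted twofold in water at 2× final concentration and mixed 1:1 with bacteria in 2× MHB, giving a final inoculum of 2-7 × 10^5 CFU/mL. Plates were incubated overnight at 37 °C. MIC was read as the lowest concentration with no visible growth.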

SMILES | Stability [1] | MIC (Bacillus subtilis) [µM] | MIC (Acinetobacter baumannii) [µM] | MIC (Staphylococcus aureus) [µM] | MIC (Escherichia coli) [µM]
N=C(N)NCCC[C@H](NC(=O)[C@H](CCCNC(=N)N)NC(=O)[C@H](Cc1c[nH]c2ccccc12)NC(=O)[C@H](Cc1c[nH]c2ccccc12)NC(=O)[C@H](CCCCN)NC(=O)[C@H](Cc1c[nH]c2ccccc12)NC(=O)[C@H](Cc1c[nH]c2ccccc12)NC(=O)[C@H](CCCNC(=N)N)NC(=O)[C@@H](N)CCCCN)C(N)=O | Unstable | 40 (≈ 59.5 µg/mL) | 40 (≈ 59.5 µg/mL) | 5 (≈ 7.43 µg/mL) | 2.5 (≈ 3.72 µg/mL)
CC[C@H](C)[C@H](NC(=O)[C@H](Cc1c[nH]c2ccccc12)NC(=O)[C@H](CCCN)NC(=O)[C@H](Cc1c[nH]c2ccccc12)NC(=O)[C@H](Cc1c[nH]c2ccccc12)NC(=O)[C@H](CCCCNC(=N)N)NC(=O)[C@@H](N)CCCN)C(=O)N[C@@H](CCCCNC(=N)N)C(=O)N[C@@H](Cc1c[nH]c2ccccc12)C(N)=O (H-[Orn][hArg]WW[Orn]WI[hArg]W-NH2) | Unstable | 20 (≈ 28.9 µg/mL) | 5 (≈ 7.22 µg/mL) | 5 (≈ 7.22 µg/mL) | 1.25 (≈ 1.8 µg/mL)
CC[C@@H](C)[C@@H](NC(=O)[C@@H](Cc1c[nH]c2ccccc12)NC(=O)[C@@H](CCCCN)NC(=O)[C@@H](Cc1c[nH]c2ccccc12)NC(=O)[C@@H](Cc1c[nH]c2ccccc12)NC(=O)[C@@H](CCCNC(=N)N)NC(=O)[C@H](N)CCCCN)C(=O)N[C@H](CCCNC(=N)N)C(=O)N[C@H](Cc1c[nH]c2ccccc12)C(N)=O | Stable |  |  |  | 
N=C(N)NCCCC[C@H](NC(=O)[C@H](CCCCNC(=N)N)NC(=O)[C@H](Cc1c[nH]c2ccccc12)NC(=O)[C@@H](Cc1c[nH]c2ccccc12)NC(=O)[C@@H](CCCN)NC(=O)[C@@H](Cc1c[nH]c2ccccc12)NC(=O)[C@H](Cc1c[nH]c2ccccc12)NC(=O)[C@H](CCCCNC(=N)N)NC(=O)[C@H](N)CCCN)C(N)=O | Unstable | 40 (≈ 60 µg/mL) | 40 (≈ 60 µg/mL) | 5 (≈ 7.5 µg/mL) | 2.5 (≈ 3.75 µg/mL)
N=C(N)NCCCC[C@H](NC(=O)[C@H](CCCCNC(=N)N)NC(=O)[C@H](Cc1c[nH]c2ccccc12)NC(=O)[C@@H](Cc1c[nH]c2ccccc12)NC(=O)[C@@H](CCN)NC(=O)[C@@H](Cc1c[nH]c2ccccc12)NC(=O)[C@H](Cc1c[nH]c2ccccc12)NC(=O)[C@@H](CCCCNC(=N)N)NC(=O)[C@@H](N)CCN)C(N)=O | Unstable | 40 (≈ 58.9 µg/mL) | 40 (≈ 58.9 µg/mL) | 5 (≈ 7.36 µg/mL) | 2.5 (≈ 3.68 µg/mL)
CN[C@@H](CC(C)C)C(=O)N[C@H]1C(=O)N[C@@H](CC(N)=O)C(=O)N[C@H]2C(=O)N[C@H]3C(=O)N[C@H](C(=O)N[C@@H](C(=O)O)c4cc(O)cc(O)c4-c4cc3ccc4O)[C@H](O)c3ccc(c(Cl)c3)Oc3cc2cc(c3O[C@H]2O[C@@H](CO)[C@H](O)[C@@H](O)[C@@H]2O[C@@H]2C[C@@](C)(N)[C@@H](O)[C@@H](C)O2)Oc2ccc(cc2Cl)[C@H]1O |  | 1 (≈ 1.45 µg/mL) | > 32 | 1 (≈ 1.45 µg/mL) | > 32
NCC[C@H](NC(=O)[C@H](CCN)NC(=O)[C@H](Cc1c[nH]c2ccccc12)NC(=O)[C@H](Cc1c[nH]c2ccccc12)NC(=O)[C@H](CCN)NC(=O)[C@H](Cc1c[nH]c2ccccc12)NC(=O)[C@H](Cc1c[nH]c2ccccc12)NC(=O)[C@H](CCN)NC(=O)[C@@H](N)CCN)C(N)=O (H-[Dab][Dab]WW[Dab]WW[Dab][Dab]-NH2) | Stable | 20 (≈ 25.2 µg/mL) | 80 (≈ 101 µg/mL) | 5 (≈ 6.31 µg/mL) | 2.5 (≈ 3.16 µg/mL)
CC[C@@H](C)[C@@H](NC(=O)[C@@H](CCCNC(=N)N)NC(=O)[C@H](N)Cc1c[nH]c2ccccc12)C(=O)N[C@H](Cc1c[nH]c2ccccc12)C(=O)N[C@H](CCCCN)C(=O)N[C@H](Cc1c[nH]c2ccccc12)C(=O)N[C@H](Cc1c[nH]c2ccccc12)C(=O)N[C@H](CCCNC(=N)N)C(=O)N[C@H](CCCCN)C(N)=O | Stable |  |  |  | 
N=C(N)NCCC[C@@H](N)C(=O)N[C@H](CCCNC(=N)N)C(=O)N[C@H](Cc1c[nH]c2ccccc12)C(=O)N[C@H](Cc1c[nH]c2ccccc12)C(=O)N[C@H](CCCCN)C(=O)N[C@H](Cc1c[nH]c2ccccc12)C(=O)N[C@H](Cc1c[nH]c2ccccc12)C(=O)N[C@H](CCCNC(=N)N)C(=O)N[C@H](CCCCN)C(N)=O | Stable | 20 (≈ 29.7 µg/mL) |  | 5 (≈ 7.43 µg/mL) | 1.25 (≈ 1.86 µg/mL)
CC[C@H](C)[C@H](NC(=O)[C@H](Cc1c[nH]c2ccccc12)NC(=O)[C@H](CCCCNC(=N)N)NC(=O)[C@H](Cc1c[nH]c2ccccc12)NC(=O)[C@H](Cc1c[nH]c2ccccc12)NC(=O)[C@H](CCCCNC(=N)N)NC(=O)[C@@H](N)CCCCNC(=N)N)C(=O)N[C@@H](CCCCNC(=N)N)C(=O)N[C@@H](Cc1c[nH]c2ccccc12)C(N)=O (H-[hArg][hArg]WW[hArg]WI[hArg]W-NH2) | Unstable | 5 (≈ 7.78 µg/mL) | 5 (≈ 7.78 µg/mL) | 2.5 (≈ 3.89 µg/mL) | 2.5 (≈ 3.89 µg/mL)
NCCC[C@H](NC(=O)[C@H](CCCN)NC(=O)[C@H](Cc1c[nH]c2ccccc12)NC(=O)[C@H](Cc1c[nH]c2ccccc12)NC(=O)[C@H](CCCN)NC(=O)[C@H](Cc1c[nH]c2ccccc12)NC(=O)[C@H](Cc1c[nH]c2ccccc12)NC(=O)[C@H](CCCN)NC(=O)[C@@H](N)CCCN)C(N)=O (H-[Orn][Orn]WW[Orn]WW[Orn][Orn]-NH2) | Unstable | 40 (≈ 53.3 µg/mL) | > 80 | 20 (≈ 26.7 µg/mL) | 2.5 (≈ 3.33 µg/mL)
CC[C@H](C)[C@H](NC(=O)[C@H](Cc1c[nH]c2ccccc12)NC(=O)[C@H](CCN)NC(=O)[C@H](Cc1c[nH]c2ccccc12)NC(=O)[C@H](Cc1c[nH]c2ccccc12)NC(=O)[C@H](CCN)NC(=O)[C@@H](N)CCN)C(=O)N[C@@H](CCN)C(=O)N[C@@H](Cc1c[nH]c2ccccc12)C(N)=O (H-[Dab][Dab]WW[Dab]WI[Dab]W-NH2) | Unstable | 10 (≈ 12.8 µg/mL) | 5 (≈ 6.38 µg/mL) | 2.5 (≈ 3.19 µg/mL) | 2.5 (≈ 3.19 µg/mL)
N=C(N)NCCCC[C@H](NC(=O)[C@@H](CCCCNC(=N)N)NC(=O)[C@H](Cc1c[nH]c2ccccc12)NC(=O)[C@H](Cc1c[nH]c2ccccc12)NC(=O)[C@H](CCCCNC(=N)N)NC(=O)[C@H](Cc1c[nH]c2ccccc12)NC(=O)[C@@H](Cc1c[nH]c2ccccc12)NC(=O)[C@@H](CCCCNC(=N)N)NC(=O)[C@@H](N)CCCCNC(=N)N)C(N)=O | Unstable | 10 (≈ 16.1 µg/mL) | 20 (≈ 32.3 µg/mL) | 2.5 (≈ 4.03 µg/mL) | 2.5 (≈ 4.03 µg/mL)
CC[C@H](C)[C@H](NC(=O)[C@H](Cc1c[nH]c2ccccc12)NC(=O)[C@H](CCCN)NC(=O)[C@H](Cc1c[nH]c2ccccc12)NC(=O)[C@H](Cc1c[nH]c2ccccc12)NC(=O)[C@H](CCCN)NC(=O)[C@@H](N)CCCN)C(=O)N[C@@H](CCCN)C(=O)N[C@@H](Cc1c[nH]c2ccccc12)C(N)=O (H-[Orn][Orn]WW[Orn]WI[Orn]W-NH2) | Unstable | 10 (≈ 13.3 µg/mL) | 10 (≈ 13.3 µg/mL) | 5 (≈ 6.66 µg/mL) | 1.25 (≈ 1.66 µg/mL)
N=C(N)NCCC[C@@H](NC(=O)[C@@H](CCCNC(=N)N)NC(=O)[C@@H](Cc1c[nH]c2ccccc12)NC(=O)[C@@H](Cc1c[nH]c2ccccc12)NC(=O)[C@@H](CCCCN)NC(=O)[C@@H](Cc1c[nH]c2ccccc12)NC(=O)[C@@H](Cc1c[nH]c2ccccc12)NC(=O)[C@@H](CCCNC(=N)N)NC(=O)[C@H](N)CCCCN)C(N)=O | Stable | 20 (≈ 29.7 µg/mL) | 20 (≈ 29.7 µg/mL) | 5 (≈ 7.43 µg/mL) | 1.25 (≈ 1.86 µg/mL)
CC[C@H](C)[C@H](NC(=O)[C@H](Cc1c[nH]c2ccccc12)NC(=O)[C@H](CCN)NC(=O)[C@H](Cc1c[nH]c2ccccc12)NC(=O)[C@H](Cc1c[nH]c2ccccc12)NC(=O)[C@H](CCCCNC(=N)N)NC(=O)[C@@H](N)CCN)C(=O)N[C@@H](CCCCNC(=N)N)C(=O)N[C@@H](Cc1c[nH]c2ccccc12)C(N)=O (H-[Dab][hArg]WW[Dab]WI[hArg]W-NH2) | Unstable | 20 (≈ 28.3 µg/mL) | 5 (≈ 7.08 µg/mL) | 5 (≈ 7.08 µg/mL) | 1.25 (≈ 1.77 µg/mL)
CC[C@H](C)[C@H](NC(=O)[C@H](Cc1c[nH]c2ccccc12)NC(=O)[C@H](CCCNC(=N)N)NC(=O)[C@H](Cc1c[nH]c2ccccc12)NC(=O)[C@H](Cc1c[nH]c2ccccc12)NC(=O)[C@H](CCCCN)NC(=O)[C@@H](N)CCCNC(=N)N)C(=O)N[C@@H](CCCCN)C(=O)N[C@@H](Cc1c[nH]c2ccccc12)C(N)=O (H-RKWWRWIKW-NH2) | Unstable | 20 (≈ 28.9 µg/mL) | 5 (≈ 7.22 µg/mL) | 2.5 (≈ 3.61 µg/mL) | 1.25 (≈ 1.8 µg/mL)
N=C(N)NCCC[C@H](NC(=O)[C@H](Cc1c[nH]c2ccccc12)NC(=O)[C@H](Cc1c[nH]c2ccccc12)NC(=O)[C@H](CCCCN)NC(=O)[C@@H](N)CCCNC(=N)N)C(=O)N[C@@H](Cc1c[nH]c2ccccc12)C(=O)N[C@@H](Cc1c[nH]c2ccccc12)C(=O)N[C@@H](CCCCN)C(=O)N[C@@H](CCCCN)C(N)=O (H-RKWWRWWKK-NH2) | Unstable | > 40 | > 40 | 10 (≈ 14.6 µg/mL) | 2.5 (≈ 3.65 µg/mL)
CC[C@H](C)[C@H](NC(=O)[C@H](Cc1c[nH]c2ccccc12)NC(=O)[C@H](CCCCN)NC(=O)[C@H](Cc1c[nH]c2ccccc12)NC(=O)[C@H](Cc1c[nH]c2ccccc12)NC(=O)[C@H](CCCNC(=N)N)NC(=O)[C@@H](N)CCCCN)C(=O)N[C@@H](CCCNC(=N)N)C(=O)N[C@@H](Cc1c[nH]c2ccccc12)C(N)=O | Unstable | 20 (≈ 28.9 µg/mL) | 5 (≈ 7.22 µg/mL) | 5 (≈ 7.22 µg/mL) | 1.25 (≈ 1.8 µg/mL)
